Results taken from the M2OR odorant receptor database.
Where a chain is given by its changes, count along the chain named.

Tests used:
Conditions in all cases: stereoisomer not certain
[1] = tested on: T1, O1440
T1 sequence (whole entry): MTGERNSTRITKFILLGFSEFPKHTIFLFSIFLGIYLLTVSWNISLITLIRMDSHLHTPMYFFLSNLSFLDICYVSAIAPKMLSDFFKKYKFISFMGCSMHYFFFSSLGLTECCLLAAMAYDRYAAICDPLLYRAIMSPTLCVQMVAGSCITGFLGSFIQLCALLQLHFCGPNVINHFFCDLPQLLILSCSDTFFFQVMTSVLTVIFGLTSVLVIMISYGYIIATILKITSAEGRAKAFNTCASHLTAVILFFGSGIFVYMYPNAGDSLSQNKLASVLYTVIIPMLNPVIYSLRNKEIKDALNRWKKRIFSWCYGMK
In short: (§1)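 Each receptor–molecule pair is labelled responsive or non-responsive (inactive) according to whether the original authors judged the measured signal statistically different from baseline. The data were taken from the main text and supplementary material of published papers and checked for typos and inconsistencies. Assay methods differed by source, with transient luciferase assays in mammalian cell lines being common.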

[2] = tested on: T2, O10R2 I170L
T2 sequence (whole entry): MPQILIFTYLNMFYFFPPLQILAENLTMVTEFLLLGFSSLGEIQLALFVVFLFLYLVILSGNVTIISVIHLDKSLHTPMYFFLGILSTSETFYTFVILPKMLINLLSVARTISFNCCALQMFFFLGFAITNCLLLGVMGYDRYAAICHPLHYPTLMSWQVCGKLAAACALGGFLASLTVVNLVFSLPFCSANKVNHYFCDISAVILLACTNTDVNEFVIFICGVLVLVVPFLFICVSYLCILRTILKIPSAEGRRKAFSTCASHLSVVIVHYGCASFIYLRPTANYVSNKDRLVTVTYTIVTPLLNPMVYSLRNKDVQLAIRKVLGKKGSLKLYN
In short: as §1

[3] = tested on: T3, O10T2 I137M
T3 sequence (whole entry): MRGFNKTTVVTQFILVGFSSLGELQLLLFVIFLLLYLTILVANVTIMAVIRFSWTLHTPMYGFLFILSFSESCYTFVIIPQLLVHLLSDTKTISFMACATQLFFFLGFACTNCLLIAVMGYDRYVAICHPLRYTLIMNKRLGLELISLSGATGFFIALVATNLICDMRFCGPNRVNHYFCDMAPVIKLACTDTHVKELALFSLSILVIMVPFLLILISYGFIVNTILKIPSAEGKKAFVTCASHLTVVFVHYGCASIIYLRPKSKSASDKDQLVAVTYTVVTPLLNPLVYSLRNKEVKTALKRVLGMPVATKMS
In short: as §1

[4] = tested on: T4, O10V1 Q123R
T4 sequence (whole entry): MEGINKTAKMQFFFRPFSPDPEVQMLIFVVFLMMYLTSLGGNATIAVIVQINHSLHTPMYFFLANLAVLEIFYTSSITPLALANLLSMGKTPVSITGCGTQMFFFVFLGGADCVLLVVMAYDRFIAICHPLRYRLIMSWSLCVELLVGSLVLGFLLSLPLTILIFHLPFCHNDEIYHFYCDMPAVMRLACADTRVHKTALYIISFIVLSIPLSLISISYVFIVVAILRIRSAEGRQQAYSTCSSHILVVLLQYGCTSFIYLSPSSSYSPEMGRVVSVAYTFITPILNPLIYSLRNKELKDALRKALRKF
In short: as §1

[5] = tested on: T5, O10X1 N4T R181S
T5 sequence (whole entry): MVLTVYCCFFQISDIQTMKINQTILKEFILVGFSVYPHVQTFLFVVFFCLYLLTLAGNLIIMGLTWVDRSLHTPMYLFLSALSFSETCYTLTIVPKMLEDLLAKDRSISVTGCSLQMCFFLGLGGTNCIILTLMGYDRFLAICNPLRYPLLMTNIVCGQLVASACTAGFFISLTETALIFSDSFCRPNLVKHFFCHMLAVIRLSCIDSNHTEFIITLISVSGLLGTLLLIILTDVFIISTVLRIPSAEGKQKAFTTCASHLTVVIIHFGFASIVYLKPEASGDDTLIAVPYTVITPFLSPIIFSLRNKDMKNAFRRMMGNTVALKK
In short: as §1

[6] = tested on: T6, O11G2 F3I I99N V116I
T6 sequence (whole entry): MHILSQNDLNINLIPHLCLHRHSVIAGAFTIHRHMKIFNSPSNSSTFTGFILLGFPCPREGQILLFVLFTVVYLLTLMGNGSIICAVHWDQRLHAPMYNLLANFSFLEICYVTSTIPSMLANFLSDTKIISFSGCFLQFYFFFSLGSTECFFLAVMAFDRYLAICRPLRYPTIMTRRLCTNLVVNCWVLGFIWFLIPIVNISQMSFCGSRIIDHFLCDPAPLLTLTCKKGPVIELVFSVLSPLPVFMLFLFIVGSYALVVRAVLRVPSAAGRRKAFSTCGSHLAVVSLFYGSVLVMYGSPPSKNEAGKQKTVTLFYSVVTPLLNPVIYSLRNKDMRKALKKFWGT
In short: as §1

[7] = tested on: T7, O11H1 M240V
T7 sequence (whole entry): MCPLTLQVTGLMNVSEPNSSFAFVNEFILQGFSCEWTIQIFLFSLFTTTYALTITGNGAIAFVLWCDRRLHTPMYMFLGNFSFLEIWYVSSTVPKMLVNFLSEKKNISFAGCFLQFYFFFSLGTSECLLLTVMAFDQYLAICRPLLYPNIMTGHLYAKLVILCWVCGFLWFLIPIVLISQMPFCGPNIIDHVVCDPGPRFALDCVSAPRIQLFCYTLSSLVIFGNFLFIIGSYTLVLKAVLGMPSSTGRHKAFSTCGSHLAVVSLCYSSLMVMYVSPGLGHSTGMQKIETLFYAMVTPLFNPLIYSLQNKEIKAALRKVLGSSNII
In short: as §1

[8] = tested on: T8, O11H6 I107T
T8 sequence (whole entry): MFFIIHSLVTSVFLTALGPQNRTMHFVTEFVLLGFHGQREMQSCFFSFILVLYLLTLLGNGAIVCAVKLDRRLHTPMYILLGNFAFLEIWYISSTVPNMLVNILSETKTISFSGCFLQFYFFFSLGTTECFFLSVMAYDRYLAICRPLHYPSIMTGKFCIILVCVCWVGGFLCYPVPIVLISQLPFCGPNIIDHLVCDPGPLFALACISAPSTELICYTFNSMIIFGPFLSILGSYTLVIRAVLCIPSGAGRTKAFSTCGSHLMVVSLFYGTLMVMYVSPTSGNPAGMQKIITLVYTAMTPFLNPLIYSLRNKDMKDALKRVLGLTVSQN
In short: as §1

[9] = tested on: T9, O11HC C156Y V240M
T9 sequence (whole entry): T7 sequence (whole entry) with S33T, R68W, V240M
In short: as §1

[10] = tested on: T10, O12D2 S104F
T10 sequence (whole entry): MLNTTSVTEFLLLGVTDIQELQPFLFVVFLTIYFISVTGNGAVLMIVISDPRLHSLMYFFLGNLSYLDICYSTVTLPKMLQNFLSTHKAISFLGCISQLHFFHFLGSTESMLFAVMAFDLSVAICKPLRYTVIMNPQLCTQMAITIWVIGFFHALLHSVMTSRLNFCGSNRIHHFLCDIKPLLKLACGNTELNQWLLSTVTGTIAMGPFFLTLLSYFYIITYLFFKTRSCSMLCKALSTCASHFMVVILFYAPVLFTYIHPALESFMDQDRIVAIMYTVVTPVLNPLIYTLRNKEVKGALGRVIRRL
In short: as §1

[11] = tested on: T11, O13C2 H6Q
T11 sequence (whole entry): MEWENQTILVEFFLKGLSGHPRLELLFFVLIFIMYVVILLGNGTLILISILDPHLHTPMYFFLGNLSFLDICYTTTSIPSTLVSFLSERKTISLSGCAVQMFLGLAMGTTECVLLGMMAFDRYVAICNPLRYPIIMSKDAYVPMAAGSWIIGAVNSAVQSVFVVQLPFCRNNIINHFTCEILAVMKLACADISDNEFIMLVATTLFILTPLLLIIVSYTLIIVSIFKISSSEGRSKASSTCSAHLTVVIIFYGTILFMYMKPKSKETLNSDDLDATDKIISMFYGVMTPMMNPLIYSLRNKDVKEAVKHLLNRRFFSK
In short: as §1

[12] = tested on: T12, O13C8 A19D
T12 sequence (whole entry): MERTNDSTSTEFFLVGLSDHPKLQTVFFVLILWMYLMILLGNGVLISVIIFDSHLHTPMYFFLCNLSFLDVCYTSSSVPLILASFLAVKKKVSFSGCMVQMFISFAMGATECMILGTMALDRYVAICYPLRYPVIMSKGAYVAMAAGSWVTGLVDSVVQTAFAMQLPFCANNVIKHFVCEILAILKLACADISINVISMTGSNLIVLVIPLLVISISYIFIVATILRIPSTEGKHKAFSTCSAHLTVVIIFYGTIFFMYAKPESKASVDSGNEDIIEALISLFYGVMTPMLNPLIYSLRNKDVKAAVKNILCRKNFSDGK
In short: as §1

[13] = tested on: T13, O13C9 H17L V19G L23H
T13 sequence (whole entry): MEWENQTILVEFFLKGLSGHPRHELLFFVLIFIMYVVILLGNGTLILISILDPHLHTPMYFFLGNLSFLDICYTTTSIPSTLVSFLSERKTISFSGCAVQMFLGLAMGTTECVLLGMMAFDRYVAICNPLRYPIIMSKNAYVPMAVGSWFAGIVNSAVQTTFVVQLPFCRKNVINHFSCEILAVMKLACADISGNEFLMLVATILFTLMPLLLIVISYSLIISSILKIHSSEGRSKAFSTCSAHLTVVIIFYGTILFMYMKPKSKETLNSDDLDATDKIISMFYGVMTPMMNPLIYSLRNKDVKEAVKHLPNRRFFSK
In short: as §1

[14] = tested on: T14, O13C9 Q6H
T14 sequence (whole entry): T13 sequence (whole entry) with Q6H, L17H, G19V, H23L
In short: as §1

[15] = tested on: T15, O13F1 F18S T254M
T15 sequence (whole entry): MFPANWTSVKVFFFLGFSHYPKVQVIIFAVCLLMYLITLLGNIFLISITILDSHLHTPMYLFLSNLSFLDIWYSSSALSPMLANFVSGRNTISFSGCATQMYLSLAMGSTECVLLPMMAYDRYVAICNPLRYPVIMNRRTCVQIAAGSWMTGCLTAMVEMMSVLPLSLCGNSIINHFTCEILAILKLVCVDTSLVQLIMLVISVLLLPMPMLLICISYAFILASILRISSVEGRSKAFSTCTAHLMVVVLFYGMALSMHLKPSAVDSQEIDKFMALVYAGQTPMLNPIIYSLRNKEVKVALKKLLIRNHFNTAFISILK
In short: as §1

[16] = tested on: T16, O13F1 F18S
T16 sequence (whole entry): T15 sequence (whole entry) with M254T
In short: as §1

[17] = tested on: T17, O13G1 K46I M146L
T17 sequence (whole entry): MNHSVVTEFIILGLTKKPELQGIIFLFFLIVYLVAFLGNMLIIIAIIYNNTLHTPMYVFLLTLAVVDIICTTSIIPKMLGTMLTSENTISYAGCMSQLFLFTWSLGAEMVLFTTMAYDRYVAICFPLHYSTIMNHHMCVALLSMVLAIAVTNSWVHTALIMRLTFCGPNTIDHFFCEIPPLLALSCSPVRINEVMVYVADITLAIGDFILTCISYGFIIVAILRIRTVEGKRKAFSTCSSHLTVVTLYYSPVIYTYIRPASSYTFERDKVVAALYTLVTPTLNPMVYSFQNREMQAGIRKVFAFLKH
In short: as §1

[18] = tested on: T18, O13G1
T18 sequence (whole entry): T17 sequence (whole entry) with I46K, I132V, L146M
In short: as §1

[19] = tested on: T19, O13H1 Y266S
T19 sequence (whole entry): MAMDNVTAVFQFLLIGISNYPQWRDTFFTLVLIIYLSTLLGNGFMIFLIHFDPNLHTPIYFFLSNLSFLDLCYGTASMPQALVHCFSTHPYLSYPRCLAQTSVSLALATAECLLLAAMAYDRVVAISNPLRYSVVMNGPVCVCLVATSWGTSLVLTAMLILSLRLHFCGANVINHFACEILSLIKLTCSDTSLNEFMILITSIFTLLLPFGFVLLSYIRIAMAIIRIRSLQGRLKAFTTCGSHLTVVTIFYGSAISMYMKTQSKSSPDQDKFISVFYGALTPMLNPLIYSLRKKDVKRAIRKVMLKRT
In short: as §1

[20] = tested on: T20, O13J1
T20 sequence (whole entry): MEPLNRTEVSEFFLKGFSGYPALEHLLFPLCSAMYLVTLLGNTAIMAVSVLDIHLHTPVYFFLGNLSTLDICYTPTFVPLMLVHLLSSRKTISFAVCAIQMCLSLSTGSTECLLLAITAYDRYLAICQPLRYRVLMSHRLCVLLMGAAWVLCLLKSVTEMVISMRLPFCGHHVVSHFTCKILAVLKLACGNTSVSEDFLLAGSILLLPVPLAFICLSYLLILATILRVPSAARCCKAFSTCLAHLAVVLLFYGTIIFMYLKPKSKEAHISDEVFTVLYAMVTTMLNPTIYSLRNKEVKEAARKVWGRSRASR
In short: as §1

Measured: odorant receptor agonist call

CCCCCCCCCCCCCC(C)=O
inactive: [1]

O=C1CCCCCCCCCC1
inactive: [1]

CC1CCCCCCCCCCCC(=O)C1 (configuration not stated)
active: [1]

CC1=C(O)C(=O)C(C)O1 (configuration not stated)
not listed: [1]
inactive: all other assays above
